Assay results gathered from unrelated publications.
Compare with care: the assays were run in different laboratories.
Target: NUAK family SNF1-like kinase 1 (NUAK1, Homo sapiens, UniProt O60285)
Residues used in one study (O60285 1-661): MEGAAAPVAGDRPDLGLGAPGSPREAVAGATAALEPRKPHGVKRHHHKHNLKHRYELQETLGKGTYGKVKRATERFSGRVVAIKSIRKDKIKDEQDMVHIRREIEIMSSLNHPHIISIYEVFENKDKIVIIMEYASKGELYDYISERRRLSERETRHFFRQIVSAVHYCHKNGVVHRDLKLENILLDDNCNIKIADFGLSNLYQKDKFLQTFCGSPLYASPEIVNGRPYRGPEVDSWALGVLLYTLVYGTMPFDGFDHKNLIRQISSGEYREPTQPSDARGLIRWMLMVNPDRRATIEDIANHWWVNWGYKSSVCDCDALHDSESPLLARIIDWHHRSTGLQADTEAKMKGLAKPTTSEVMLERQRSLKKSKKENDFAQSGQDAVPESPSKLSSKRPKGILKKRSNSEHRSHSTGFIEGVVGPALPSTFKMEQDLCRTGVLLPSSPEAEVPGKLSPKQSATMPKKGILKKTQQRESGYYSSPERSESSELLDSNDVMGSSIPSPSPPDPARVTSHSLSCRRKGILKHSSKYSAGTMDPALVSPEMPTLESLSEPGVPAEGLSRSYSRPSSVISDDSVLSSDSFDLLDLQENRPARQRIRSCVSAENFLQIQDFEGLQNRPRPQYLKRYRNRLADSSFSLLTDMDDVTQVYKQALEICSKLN

SMILES	assay	conditions	endpoint	value
CCCCC(=O)Nc1ccc(-c2ccc3ncn(CCC)c(=O)c3c2)cn1	binding, competition with immobilised ligand	0.5 µM	remaining binding	73%
C=CC(=O)N1CCC[C@@H](n2nc(-c3ccc(Oc4ccccc4)cc3)c3c(N)ncnc32)C1	enzyme activity, inhibitor	1 µM	inhibition	10%
COc1ccc2[nH]c3c4[nH]c5ccc(OC)cc5c4c4c(c3c2c1)C(=O)NC4=O	binding	1 µM	remaining binding	25%
CC(C)S(=O)(=O)c1ccc2nccc(Nc3ccc4sc(C5CCCC5)nc4c3)c2c1	enzyme activity, inhibitor	1 µM	activity vs control	108%
C#Cc1cc(-c2cc(Nc3nc(N[C@@H](C)c4ccc(F)cn4)ncc3Cl)n[nH]2)ccc1C=O	enzyme activity, inhibitor	0.2 µM	inhibition	17.1%
C1=C/COCc2cc(ccc2OCCN2CCCC2)Nc2nccc(n2)-c2cccc(c2)COC/1	cell-free assay	0.1 µM	remaining signal	39%
C=CC(=O)N1CCC([C@@H]2CCNc3c(C(N)=O)c(-c4ccc(Oc5ccccc5)cc4)nn32)CC1	enzyme activity, inhibitor	1 µM	inhibition	2%
C[C@H]1CC[C@H](n2c3cnccc3c3cnc(Nc4ccc5c(n4)CCN(C(=O)CO)C5)nc32)CC1	cell-free assay	1 µM	remaining signal	72%
